For 33 compounds, inhibition and Inhibition results are on record in ChEMBL document CHEMBL2040545, “Anti-influenza activity of marchantins, macrocyclic bisbibenzyls contained in liverworts” (2011).

Active and inactive are the calls of the source. No cut-off for these calls is given here.

In experiment [1] the target is Polymerase acidic protein (Influenza A virus (A/Puerto Rico/8/1934(H1N1))) (UniProt P03433). In words: Inhibition of PA endonuclease at 10 uM. It is filed as functional. The essentials:
(§1)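 Recombinant His-tagged influenza A PA N-terminal endonuclease domain from E. coli, purified on Ni2+-agarose and then Q anion exchange, used at about 0.1 µM (0.35 µg/100 µl). Buffer at pH 7.3, 1 µg M13mp18 single-stranded circular DNA as substrate, compound at 1 or 10 µM. Digestion read by agarose electrophoresis with ethidium bromide staining. No-enzyme control included.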

Experiment [2] has the same target. In words: Inhibition of PA endonuclease at 1 uM. The format is functional. The essentials:
as §1

Experiment [3] can be described thus: (§2) Inhibition of Influenza Replication. It is filed as functional, Canis lupus familiaris, MDCK. The essentials:
(§3)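 MDCK monolayers (MEM, 10% FBS, 37 °C). Compounds at 6.25–50 µM, DMSO vehicle, premixed 30 min at 37°C with TCID50 of A/Hiroshima/52/2006 (H3N2), A/Solomon/3/2006 (H1N1) or B/Malaysia/2506/2004, then added to PBS-washed cells. Incubated 4 days at 34°C, 5% CO2. Cells fixed in 10% formaldehyde; surviving cells stained with naphthol blue black.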

Experiment [4] addresses Polymerase acidic protein (Influenza A virus (A/Puerto Rico/8/1934(H1N1))) (UniProt P03433). In words: Inhibition of Influenza Viral Focus Formation at 50 uM relative to control. The format is functional, cell-based. As to conditions: Canis lupus familiaris, MDCK. The essentials:
(§4)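 MDCK cells infected with B/Malaysia/2506/2004 at m.o.i. 0.001, adsorbed 30 min at 37 °C, washed. Compound (50, 12.5 or 3.1 µM, DMSO vehicle) added in growth medium, no pre-incubation. Supernatant sampled daily over 3 days at 37°C. Each sample titrated 10-fold on fresh MDCK, ethanol-fixed after 1 day. Foci stained with anti-NP serum and the PAP/DAB method, then counted as FFU/ml.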

For experiment [5] the target is unchanged. In words: Inhibition of Influenza Viral Focus Formation at 13 uM relative to control. It is filed as functional, cell-based. Conditions: Canis lupus familiaris, MDCK. In outline:
as §4

Experiment [6] can be described thus: as §2. It is filed as functional, Canis lupus familiaris, MDCK. The essentials:
as §3
This is another data set of the same source.

Experiment [7] in a line: as §2. The format is functional, Canis lupus familiaris, MDCK. In outline:
as §3
This is another data set of the same source.

For `COC1=CC(=O)O[C@@H](/C=C/c2ccccc2)C1`, the inhibition entry in experiment [1] and in experiment [2] was “inactive” each time.
In the case of `COc1cc(O)cc(C(=O)c2cc(C)cc(OC)c2OC)c1CO`, the inhibition result in experiment [1] and in experiment [2] was “inactive” throughout.
As for `CC(C)=CCOc1c2occc2cc2ccc(=O)oc12`, the inhibition result in experiment [1] and in experiment [2] was “inactive” in each case.
`CC1(C)OC1COc1c2occc2cc2ccc(=O)oc12` (stereo unspecified): the inhibition entry in experiment [1] and in experiment [2] was “inactive” each time.
On to `Oc1cc2cc(c1O)Oc1ccc(cc1)CCc1cccc(O)c1Oc1cccc(c1)CC2` [MARCHANTIN A], for which the inhibition entry in experiment [1] is “Active”. Besides, the inhibition entry in experiment [2] was “inactive”. For the same compound, in experiment [3], the Inhibition was determined as 50 µM. The inhibition was found to be 10.2% in experiment [4] and 2.33% in experiment [5].
As to `Oc1cccc(CCc2ccc(Oc3cc(CCc4cccc(O)c4)cc(O)c3O)cc2)c1` [PERROTETTIN F], the inhibition entry in experiment [1] was “Active”. In addition, in experiment [2], the inhibition result is “inactive”. The Inhibition in experiment [3] was 50 µM.
`COc1cc(C)cc(C(=O)c2cc(O)cc(OC)c2CO)c1O`: the inhibition entry in experiment [1] and in experiment [2] was “inactive” throughout.
Take `Oc1ccc2cc1Oc1ccc(cc1)CCc1cccc(c1)Oc1c(O)cccc1CC2`: the inhibition result in experiment [1] and in experiment [2] was “inactive” in each case.
On to `COc1c2ccoc2c(OC)c2oc(=O)ccc12`, for which the inhibition result in experiment [1] and in experiment [2] was “inactive” each time.
As to `Oc1ccc2cc1Oc1ccc(cc1)CCc1cccc(O)c1Oc1cccc(c1)CC2`, the inhibition entry in experiment [1] and in experiment [2] was “inactive” in each case.
On to `COc1cccc2c1Oc1cccc(c1)CCc1cc(OC)c(OC)c(c1)Oc1ccc(cc1)CC2`, for which the inhibition entry in experiment [1] and in experiment [2] was “inactive” each time. For the same compound, the results for the inhibition in experiment [4] and in experiment [5] were 5.78% and -2.75%, respectively.
Take `COc1cc(/C=C/c2ccccc2)oc(=O)c1`: the inhibition entry in experiment [1] and in experiment [2] was “inactive” each time.
Turning to `COc1c2occc2cc2ccc(=O)oc12`, the inhibition entry in experiment [1] and in experiment [2] was “inactive” throughout.
As for `Oc1cc2cc(c1O)Oc1ccc(cc1)CCc1ccc(O)c(O)c1Oc1cccc(c1)CC2`, the inhibition result in experiment [1] is “Active”. For the same compound, in experiment [2], the inhibition entry was “inactive”.
Consider `COC1=CC(=O)O[C@@H](CCc2ccccc2)C1`, for which the inhibition result in experiment [1] and in experiment [2] was “inactive” each time.
As for `COc1ccc2c(c1)CCc1ccc(cc1)Oc1cc(ccc1O)CCc1ccc-2c(O)c1`, the inhibition result in experiment [1] and in experiment [2] was “inactive” each time. The inhibition was 5.56% in experiment [4] and -3.59% in experiment [5].
Take `CC(C)=CCOc1c2ccoc2cc2oc(=O)ccc12`: the inhibition result in experiment [1] and in experiment [2] was “inactive” throughout.
Consider `COC1Cc2cccc(c2)Oc2c(O)cccc2CCc2ccc(cc2)Oc2cc1cc(O)c2O` (stereo unspecified) [MARCHANTIN E], for which the inhibition result in experiment [1] is “Active”. Also, the inhibition result in experiment [2] is “inactive”. Further, the Inhibition was 50 µM in experiment [6], 50 µM in experiment [7] and 25 µM in experiment [3]. The inhibition in experiment [4] came to 4.44%; in experiment [5], 2.96%.
Regarding `COc1cc2c(cc1O)-c1ccc(O)cc1CCc1cc(O)c(O)c(c1)Oc1ccc(cc1)CC2`, the inhibition result in experiment [1] was “Active”. The inhibition entry in experiment [2] was “inactive”. Moreover, the inhibition in experiment [4] is 5.11%; in experiment [5] it was -4.66%.
Turning to `COc1ccc2ccc(=O)oc2c1CC=C(C)C`, the inhibition entry in experiment [1] and in experiment [2] was “inactive” in each case.
Regarding `COC(=O)c1[nH]c(C(=O)OC)c(-c2c[nH]c3ccc(O)cc23)c1-c1c[nH]c2ccccc12`, the inhibition result in experiment [1] and in experiment [2] was “inactive” in each case.
For the compound `Oc1ccc2c(c1)CCc1ccc(O)c(c1)Oc1ccc(cc1)CCc1cccc(c1)O2`, the inhibition result in experiment [1] and in experiment [2] was “inactive” throughout.
On to `COc1ccc(/C=C/c2cc(OC)cc(=O)o2)cc1`, for which the inhibition entry in experiment [1] and in experiment [2] was “inactive” throughout.
On to `COc1c2ccoc2c(OCC=C(C)C)c2oc(=O)ccc12`, for which the inhibition entry in experiment [1] and in experiment [2] was “inactive” each time.
With `C/C=C(\C)C(=O)CC1C2=CC(=O)[C@](C)(OC(C)=O)C(=O)C2=COC12OC(C)CCC2O` (stereo partly specified), the inhibition result in experiment [1] and in experiment [2] was “inactive” each time.
Turning to `C[C@H]1OC(=O)C=C[C@@H]1O`, the inhibition entry in experiment [1] and in experiment [2] was “inactive” each time.
As for `COC(=O)c1[nH]c(C(=O)OC)c(-c2c[nH]c3ccc(O)cc23)c1-c1c[nH]c2ccc(O)cc12`, the inhibition result in experiment [1] and in experiment [2] was “inactive” throughout.
Consider `COc1cccc2c(-c3ccc(O)c4c(OC)cccc34)ccc(O)c12`, for which the inhibition result in experiment [1] and in experiment [2] was “inactive” each time.
As for `C=CCc1ccc(O)c(-c2ccc(O)c(CC=C)c2)c1`, the inhibition result in experiment [1] and in experiment [2] was “inactive” in each case.
Turning to `CC(C)[C@@H](C)/C=C/[C@@H](C)[C@H]1CCC2=C3C=CC4=CCCC[C@]4(C)[C@H]3CC[C@@]21C`, the inhibition result in experiment [1] and in experiment [2] was “inactive” throughout.
Regarding `COc1c2ccoc2cc2oc(=O)ccc12`, the inhibition result in experiment [1] and in experiment [2] was “inactive” throughout.
As for `C=CCc1ccc(O)c(-c2cc(CC=C)ccc2O)c1`, the inhibition result in experiment [1] and in experiment [2] was “inactive” in each case.
As for `COC1=CC(=O)O[C@@H](/C=C/c2ccc3c(c2)OCO3)C1`, the inhibition entry in experiment [1] and in experiment [2] was “inactive” each time.

By inhibition is commonly meant the drop in the measured response relative to a control, in per cent.
